Most compounds without a hit are left out; they make up all but 2.1% or so of the library.
SUMO1 PPI mod: modulators of human SUMO1-mediated protein-protein interactions; inhibition, % at 20 µM; 0.33% of 360,000 active; AID 602429; P63165; SUMO1 binding to a labelled peptide, TR-FRET, 1 h; in the data active = inhibition above about 37%
Target sequence (P63165 whole entry, looked up): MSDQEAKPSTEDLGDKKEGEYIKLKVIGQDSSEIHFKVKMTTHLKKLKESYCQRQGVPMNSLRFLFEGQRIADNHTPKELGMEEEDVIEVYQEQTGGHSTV
LMPTP inh: LMPTP (human) inhibition | inhibition, % at 20 µM | recombinant LMPTP-A, OMFP fluorogenic substrate, fluorescence intensity | 0.22% of 360,000 active | P24666;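 active = compounds that cut the enzyme signal by at least half of the control window in the single-dose screen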;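 note: plate controls were DMSO wells with enzyme plus substrate for no effect and substrate without enzyme for full effect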
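Test system – LMPTP-A phosphatase enzyme · Quantity – 0.625 nM LMPTP-A final · Reagent – OMFP substrate, 400 µM final · Dosing – one test concentration per compound, 20 µM, with 3% DMSO overall · Timing – 50 min enzyme reaction at room temperature, protected from light · Detection – fluorescence intensity · Controls – substrate-only low control, DMSO enzyme-plus-substrate high control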
DNMT1 block: DNMT1 (human) enzyme inhibition | DNMT1 molecular beacon, Hinp1I cleavage, fluorescence | inhibition (reported as % activation of signal), % at 10 µM | 0.83% of 360,000 active; in the data active = inhibition above about 50%
STEP inh: blocks human striatal-enriched tyrosine phosphatase. P54829. 0.25% of 360,000 active. inhibition, % at 20 µM. AID 588621. recombinant STEP, OMFP fluorogenic substrate, fluorescence;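 active = inhibition at 20 µM, scaled per plate between control wells, above about 37%, limit read from the data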;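 note: 0% = DMSO with enzyme and substrate and 100% = substrate only without enzyme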
Target sequence (P54829 whole entry, looked up): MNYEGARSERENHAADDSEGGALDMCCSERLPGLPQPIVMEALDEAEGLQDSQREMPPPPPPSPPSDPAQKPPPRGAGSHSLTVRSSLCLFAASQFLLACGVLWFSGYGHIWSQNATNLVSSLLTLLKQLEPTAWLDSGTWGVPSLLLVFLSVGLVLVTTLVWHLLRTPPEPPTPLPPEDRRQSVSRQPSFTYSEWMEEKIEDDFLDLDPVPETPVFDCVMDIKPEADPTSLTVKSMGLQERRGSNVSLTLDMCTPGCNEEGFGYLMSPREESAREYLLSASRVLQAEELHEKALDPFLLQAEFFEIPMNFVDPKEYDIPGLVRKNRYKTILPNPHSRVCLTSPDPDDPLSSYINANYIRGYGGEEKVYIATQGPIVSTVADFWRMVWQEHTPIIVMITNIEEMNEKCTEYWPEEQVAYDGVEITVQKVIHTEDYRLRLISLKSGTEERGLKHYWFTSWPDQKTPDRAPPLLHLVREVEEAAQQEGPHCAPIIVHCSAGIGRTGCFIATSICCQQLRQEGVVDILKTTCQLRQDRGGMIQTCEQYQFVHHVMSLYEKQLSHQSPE
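Also added – OMFP at 25 µM · Test system – STEP tyrosine phosphatase · Technique – FITC-channel fluorescence of OMFP product · Schedule – 20 min at room temperature, dark · Evaluation – control-normalized % inhibition with plate pattern correction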
Scp1 inh: Scp-1 (human) phosphatase inhibition; Q9GZU7; Recombinant Scp1, phosphopeptide, malachite green phosphate absorbance; inhibition, % at 20 µM; 0.88% of 340,000 active;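 active = inhibition above about 50% at 20 µM, limit read from the data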;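 note: plate controls were DMSO wells with enzyme for no effect and wells lacking enzyme for full effect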
Target sequence (Q9GZU7 76-261 limits assumed): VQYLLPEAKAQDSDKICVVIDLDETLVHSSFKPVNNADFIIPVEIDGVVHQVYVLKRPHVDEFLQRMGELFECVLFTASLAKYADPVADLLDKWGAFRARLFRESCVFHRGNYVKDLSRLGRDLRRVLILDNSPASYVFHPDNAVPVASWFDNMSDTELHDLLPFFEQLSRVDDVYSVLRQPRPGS
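Test system: SCP-1 catalytic domain; Buffer or medium: Acidic Tris acetate buffer with magnesium and detergent; Also added: Phosphorylated 17-residue peptide substrate; Compound: single 20 µM dose, 1% DMSO; Schedule: enzyme reaction 45 min at room temperature, colour 5 min, stabilisation 30 min; Signal: Phosphate-binding colour reagent, absorbance read at 630 nm.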
GRK2 inh: inhibitors of human GRK2 displacing RNA aptamer. inhibition of aptamer binding, % at 10 µM. P25098. AID 488847. bead flow cytometry, FAM-aptamer displacement from GRK2. 0.59% of 330,000 active;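 active = inhibition of aptamer binding above 40%, roughly 3 SD of noise, on plates passing a quality check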;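 note: median bead fluorescence of bound FAM aptamer so fluorescent compounds give negative values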
GRK2 inh confirm: confirmation of human GRK2 inhibitors displacing RNA aptamer; AID 504451; aptamer displacement, % at 10 µM; bead-bound GRK2, FAM-aptamer displacement, flow cytometry; 4% of 2,000 active; shares compounds with GRK2 inh;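 active = aptamer displacement above 40%, near three times the noise of non-fluorescent compounds, on plates passing quality checks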;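 note: negative values mostly reflect intrinsic compound fluorescence rather than true enhancement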
Aptamer quench 1: fluorescent aptamer quenching in GRK2 counter-screen dose response; Fluorescent RNA aptamer beads, flow cytometry; active compounds read high; shares compounds with GRK2 inh; 110 tested, under 10 active; fluorescence change (kMESF span), kMESF (concentration not given with the values);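 active = compounds whose bead fluorescence drops by more than 37 kMESF across the dose range, marking them as dye quenchers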
FAM quench CP1: aptamer fluorescence quenching in GRK2 counter-screen | fluorescence response (% of DMSO), % at 10 µM | 2,000 tested, under 10 active | Carboxyfluorescein RNA aptamer on beads, flow cytometry quenching; active compounds read low | AID 504580 | shares compounds with GRK2 inh;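 active = compounds that quench the bead-bound fluorescent RNA probe, cutting fluorescence to under half of the solvent control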;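 note: counterscreen run without GRK2 so only probe quenching by compound is measured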
GRK2 confirm 2: human GRK2 inhibition confirmation, cherry pick 2. bead-bound GRK2, FAM-aptamer displacement, flow cytometry. inhibition of aptamer binding, % at 10 µM. 360 tested, under 10 active. AID 504782. shares compounds with GRK2 inh;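 active = inhibition of aptamer binding above 40%, about triple the noise seen with nonglowing compounds, on plates passing quality control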;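 note: negative values mostly come from compounds that fluoresce themselves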
Aptamer quench3: counter-screen for GRK2 aptamer inhibitors: fluorescent aptamer quenchers. shares compounds with GRK2 inh. Streptavidin beads, FAM-RNA aptamer fluorescence quenching, flow cytometry. change in fluorescence (kMESF span), kMESF (concentration not given with the values). 25 tested, under 10 active. AID 504819;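 active = compounds quenching the bead-bound labeled aptamer, with fluorescence dropping by more than 37 kMESF over the dose range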
FAM quench SP: quenches fluorescent RNA aptamer, GRK2 hit artifact; shares compounds with GRK2 inh; carboxyfluorescein RNA aptamer beads, flow cytometry quenching; active compounds read low; fluorescence response vs DMSO, % at 10 µM; 360 tested, under 10 active;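 active = response vs DMSO under 50%, meaning signal dropped by over half, treated as fluorescence quencher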;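 note: labelled aptamer on streptavidin beads without GRK2 as a quench counter-screen; 100% = bead fluorescence of DMSO wells and lower means quenching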
FAM quench PS1: quenches fluorescent RNA aptamer, GRK2 hit artifact; shares compounds with GRK2 inh; Bead-bound FAM RNA aptamer fluorescence quenching, flow cytometry; active compounds read low; fluorescence ratio to DMSO, % at 11.1 µM; 35 tested, under 10 active;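 active = compounds that dim the fluorescent label, raw bead signal shifting by over 33 units between lowest and highest dose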
Scp1 confirm: confirmation of human Scp-1 phosphatase inhibitors. shares compounds with Scp1 inh. recombinant SCP-1 catalytic domain, phosphate release, malachite green absorbance. inhibition, % at 20 µM. 61% of 2,500 active;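 note: plate controls were DMSO with enzyme for no effect and buffer wells lacking enzyme for full effect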
Scp-1 MG ctr: colorimetric interference in Scp-1 counter-screen; shares compounds with Scp1 inh; Colorimetric interference counterscreen, malachite green absorbance 630 nm; apparent inhibition (interference), % at 20 µM; 2,500 tested, under 10 active; AID 540313;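 note: compounds added after enzyme reaction finished so only phosphate colour detection is probed; plate controls were DMSO wells with completed Scp-1 reaction for no effect and substrate wells lacking enzyme for full effect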
Scp-1 Tm shift: validation of human Scp-1 inhibitors by thermal shift binding. shares compounds with Scp1 inh. Recombinant SCP1, Sypro Orange thermal shift Tm. thermal shift relative to vanadate control, % at 40 µM. 25% of 1,500 active;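 active = substances whose mean melting-temperature shift, as a percentage of the reference inhibitor's shift, reaches about 5.3%, limit read from the data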;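 note: 0% = Tm of DMSO wells and 100% = Tm with sodium orthovanadate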
DNMT1 interf DR: beacon fluorescence artifact, dose response counter-screen; shares compounds with DNMT1 block; molecular beacon fluorescence, spectral interference counter-screen; IC50, µM; 200 tested, under 10 active; call rule not given here
DNMT1 inh conf: DNMT1 inhibition confirmation, single concentration. DNMT1 molecular beacon HinP1I cleavage, fluorescence. inhibition, % at 10 µM. shares compounds with DNMT1 block. 8% of 2,300 active;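 active = average inhibition of at least 30% in the single-concentration confirmation test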
DNMT1 interf: beacon fluorescence artifact counter-screen; shares compounds with DNMT1 block; 1% of 2,300 active; activation (fluorescence interference), % at 10 µM; DNMT1 molecular beacon spectral interference counterscreen, fluorescence 485/520;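 active = activation of at least 30% at 10 µM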;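 note: DNMT1 catalytic domain with a HinP1I cleavage step and a FAM/dabcyl DNA beacon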
* hit, by the source's call; . = no result given.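 Rule for the calls, unless noted: active = inhibition of at least 30% at 20 µM; inactive = the rest.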

SMILES | SUMO1 PPI mod | LMPTP inh | DNMT1 block | STEP inh | Scp1 inh | GRK2 inh | GRK2 inh confirm | FAM quench CP1 | Scp1 confirm | Scp-1 MG ctr | Scp-1 Tm shift | DNMT1 inh conf | DNMT1 interf | others
Cc1cccc(C)c1N1C(=O)c2ccccc2NC(=O)C1C(=O)NCC(C)C (centres undefined) | 0 | -1 | . | . | . | . | . | . | . | . | . | . | .
CCc1ccc(NC(=O)COC(=O)/C=C/c2ccco2)cc1 | -7 | 5 | 50* | 18 | 67* | 70* | 19 | 97 | 63* | 0 | 0 | 3 | 3
O=P(c1ccccc1)(c1ccccc1)c1cc(S(=O)(=O)O)ccc1O | 15 | 29 | 83* | 98* | 88* | 74* | 52* | 98 | 60* | -13 | -18 | 3 | -1 | Aptamer quench 1=1.5
Cc1cc(=O)[nH]c(SCC(=O)NCc2ccco2)n1 | 23 | 0 | 56* | 4 | 67* | 54* | 94* | 99 | . | . | . | 1 | 3 | Aptamer quench 1=2.1;FAM quench PS1=100
O=C(Cc1ccccc1F)Nc1cc(S(=O)(=O)N2CCCCC2)ccc1N1CCOCC1 | -1 | 0 | -3 | 0 | . | . | . | . | . | . | . | . | .
C#CCSc1nc2sc3c(c2c(=O)n1C)CCC3 | 13 | 14 | 61* | 93* | 75* | 55* | 53* | 164 | 48* | -18 | -26 | 0 | -4 | Aptamer quench 1=4;GRK2 confirm 2=67*;Aptamer quench3=-2.9;FAM quench SP=102;FAM quench PS1=99
Cc1nc(SCC(=O)O)c(C#N)c2c1CCCC2 | 26 | 2 | 58* | 16 | 96* | 82* | 15 | 101 | 70* | -13 | 4 | 2 | 3
COc1ccc(/C=N/Nc2nc(=O)[nH]nc2C)cc1[N+](=O)[O-] | -23 | -5 | 0 | 1 | 3 | 1 | . | . | . | . | . | . | .
O=C(c1ccc(=O)oc1)N1CCOCC1 | 10 | -1 | 103* | 15 | 77* | 87* | 35 | 110 | . | . | . | 64* | -3 | DNMT1 interf DR=>99
O=C(Nc1cccc([N+](=O)[O-])c1)c1cccc(C(=O)Nc2cccc([N+](=O)[O-])c2)c1 | 70* | 8 | 86* | 22 | 74* | 67* | 27 | 101 | 85* | -11 | 4 | 27 | 2
COc1ccc(C2=NO[C@@H]3C(=O)N(c4ccc(C)cc4C)C(=O)[C@H]23)cc1OC | 1 | 0 | 2 | -2 | -17 | 0 | . | . | . | . | . | . | . | GRK2 confirm 2=-3;FAM quench SP=104
CCc1ccc(/C(C)=N/NC(=O)CNC(=O)/C=C/c2ccco2)cc1 | 108* | 9 | 92* | 24 | 94* | 42* | 12 | 91 | 65* | -12 | -14 | 69* | -6 | DNMT1 interf DR=>99
Cc1[nH]n(C(N)=S)c(=O)c1N=Nc1cccc([N+](=O)[O-])c1C | -29 | -1 | -11 | 3 | -4 | 1 | . | . | . | . | . | . | .
COC(=O)\C(C(C)=O)=C(/C=C/C=C/C=C/N(C)C)N(C)C | -2 | 1 | 109* | 10 | 74* | 71* | 35 | 95 | . | . | . | 37* | 19 | DNMT1 interf DR=>99
CC(C)(CS(=O)(=O)[O-])NC(=O)CC[N+](C)(C)CCO | 28 | -2 | 116* | 52* | 60* | 99* | 96* | 94 | 43* | -13 | -11 | 86* | 6 | Aptamer quench 1=-2.8;DNMT1 interf DR=>99
NC(=O)COC(=O)c1ccc(S(=O)(=O)NCc2ccco2)cc1 | 2 | 1 | 29 | 6 | 63* | 17 | . | . | 69* | -1 | 0 | . | .
COC(=O)c1ccccc1NC(=O)CCS(=O)(=O)c1ccc(Br)s1 | 2 | -1 | 1 | 2 | 8 | 3 | 0 | 103 | . | . | . | . | . | Aptamer quench 1=1.2;FAM quench PS1=99
COc1ccc(/C=N/Nc2ncnc3c2[nH]c2ccccc23)c(OC)c1OC | -3 | 0 | 20 | -1 | 6 | 2 | . | . | . | . | . | . | .
COCCn1c(SCC(=O)Nc2cccnc2Cl)nc2cc(Cl)ccc2c1=O | -2 | 0 | 2 | 2 | -5 | 4 | . | . | . | . | . | . | .
NC(Cc1ccc(F)cc1)c1csc(Nc2ccc(C(=O)c3ccccc3)cc2)n1 (centres undefined) | -111 | 3 | -22 | 0 | . | . | . | . | . | . | . | . | .
Cc1cccc(N2CCN(C(=O)CCS(=O)(=O)c3ccc(Br)cc3)CC2C)c1 (centres undefined) | 0 | 0 | 70* | 3 | 84* | 78* | 57* | 102 | 74* | -6 | -1 | 1 | -1 | Aptamer quench 1=10;FAM quench PS1=100
COc1ccc(-c2csc3nc(-c4ccc(C)cc4)oc(=O)c23)cc1OC | 0 | 13 | 85* | 14 | 41 | 79* | . | . | . | . | . | 0 | -8 | GRK2 confirm 2=65*;Aptamer quench3=3.3;FAM quench SP=101
